The text below walks through data of ChEMBL document CHEMBL3525946, “Species comparison of in vivo P-glycoprotein-mediated brain efflux using mdr1a-deficient rats and mice” (Drug Metab Dispos, 2012).

The nature of data set [1]: Percentage unbound in Crl:NMRI(Han) mouse plasma at 1 uM after 5 hrs by equilibrium dialysis method. The class given is ADME, cell-free. In short, it runs like this:
(§1)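 Equilibrium dialysis (12-14 kDa membrane) of plasma or brain homogenate from naïve male Sprague-Dawley rats or Crl:NMRI(Han) mice. Donor side spiked to 1 µM final; receiver phosphate buffer pH 7.4; 37°C for 5 h. Buffer phase quantified by LC-MS. Brain fu corrected for homogenate dilution to intact tissue. Mean of two independent determinations.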
For orientation: In equilibrium dialysis only unbound substance equilibrates across the membrane.

The nature of data set [2]: Percentage unbound in Sprague-Dawley rat plasma at 1 uM after 5 hrs by equilibrium dialysis method. The class given is ADME, cell-free. In short, it runs like this: as §1
Data set [3] can be described thus: Total plasma concentration in wild type Sprague-Dawley rat expressing Abcb1a at 6 mg/kg/day administered through continuous minipump treatment for 3 days by UPLC-MS analysis. The note with it: other: continuous minipump. The class given is ADME, organism-based. In short, it runs like this:
(§2)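 Subcutaneous osmotic minipump infusion for 3 days to steady state, implanted under isoflurane (rats 10 µl/h, mice 1 µl/h). Mdr1a-deficient (SD-Abcb1a knockout rats; Crl:CF1-Abcb1a mutant mice) and wild-type animals, n=3-5 per group. After decapitation, EDTA plasma and whole brain (homogenized 1:4 in 70% acetonitrile) were precipitated with internal standard. Parent and metabolites quantified by UPLC-MS. Mean ± SEM.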

Data set [4] in a line: Total drug level in wild type Sprague-Dawley rat brain expressing Abcb1a at 6 mg/kg/day administered through continuous minipump treatment for 3 days by UPLC-MS analysis. The class given is ADME, organism-based. Conditions: other: continuous minipump, read-out: Drug uptake. In short, it runs like this:
as §2

A short description of data set [5]: Total brain to plasma partition coefficient of the compound in wild type Sprague-Dawley rat expressing Abcb1a at 6 mg/kg/day administered through continuous minipump treatment for 3 days. The class given is ADME, organism-based. Conditions: brain and plasma, other: continuous minipump. In short, it runs like this: (§3)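 Kp is total brain concentration divided by total plasma concentration at steady state. Measured after a 3-day subcutaneous osmotic minipump infusion in mdr1a-deficient or wild-type rats or mice, n=3-5. Concentrations determined by UPLC-MS in plasma and in whole-brain homogenate (70% acetonitrile). Mean ± SEM.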

A short description of data set [6]: Total plasma concentration in mdr1a-deficient Sprague-Dawley rat at 6 mg/kg/day administered through continuous minipump treatment for 3 days by UPLC-MS analysis. The class given is ADME, organism-based. The note with it: other: continuous minipump. In short, it runs like this: as §2
Data set [7] can be described thus: Total drug level in mdr1a-deficient rat brain at 6 mg/kg/day administered through continuous minipump treatment for 3 days by UPLC-MS analysis. The class given is ADME, organism-based. The note with it: other: continuous minipump, read-out: Drug uptake. In short, it runs like this:
as §2

A short description of data set [8]: Total brain to plasma partition coefficient of the compound in mdr1a-deficient rat at 6 mg/kg/day administered through continuous minipump treatment for 3 days. The class given is ADME, organism-based. Conditions: brain and plasma, other: continuous minipump. In short, it runs like this: as §3
Data set [9] in a line: Total plasma concentration in wild type Crl:CF1 mouse expressing Abcb1a mutant at 3 mg/kg/day administered through continuous minipump treatment for 3 days by UPLC-MS analysis. The class given is ADME, organism-based. The note with it: other: continuous minipump. In short, it runs like this:
as §2

Data set [10] in a line: Total drug level in wild type Crl:CF1 mouse brain expressing Abcb1a mutant at 3 mg/kg/day administered through continuous minipump treatment for 3 days by UPLC-MS analysis. The note with it: other: continuous minipump, read-out: Drug uptake. The class given is ADME, organism-based. In short, it runs like this: as §2
The nature of data set [11]: Total brain to plasma partition coefficient of the compound in wild type Crl:CF1 mouse expressing Abcb1a mutant at 3 mg/kg/day administered through continuous minipump treatment for 3 days. The note with it: other: continuous minipump. The class given is ADME, organism-based. In short, it runs like this:
as §3

Data set [12] in a line: Total plasma concentration in mouse at 3 mg/kg/day administered through continuous minipump treatment for 3 days by UPLC-MS analysis. The class given is ADME, organism-based. The note with it: other: continuous minipump. In short, it runs like this: as §2
A short description of data set [13]: Total drug level in mdr1a-deficient mouse brain at 3 mg/kg/day administered through continuous minipump treatment for 3 days by UPLC-MS analysis. The class given is ADME, organism-based. Conditions: other: continuous minipump, read-out: Drug uptake. In short, it runs like this:
as §2

The nature of data set [14]: Total brain to plasma partition coefficient of the compound in mdr1a-deficient mouse at 3 mg/kg/day administered through continuous minipump treatment for 3 days. Conditions: other: continuous minipump. The class given is ADME, organism-based. In short, it runs like this:
as §3

Data set [15] is described as follows: Percentage unbound in Sprague-Dawley rat brain at 1 uM after 5 hrs by equilibrium dialysis method. The class given is ADME, tissue-based. In short, it runs like this: as §1
Data set [16] can be described thus: Unbound brain to plasma partition coefficient of the compound in wild type Sprague-Dawley rat expressing Abcb1a at 6 mg/kg/day administered through continuous minipump treatment for 3 days. The class given is ADME, organism-based. Conditions: other: continuous minipump, read-out: K(p,uu,brain). In short, it runs like this:
(§4)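 Kp,uu is (Cbrain,total × fu,brain)/(Cplasma,total × fu,plasma). Total concentrations were measured at steady state after a 3-day subcutaneous minipump infusion in knockout or wild-type animals. Species-matched free fractions came from 5 h, 37°C equilibrium dialysis at 1 µM in naïve plasma and brain homogenate.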

A short description of data set [17]: Unbound brain to plasma partition coefficient of the compound in mdr1a-deficient rat at 6 mg/kg/day administered through continuous minipump treatment for 3 days. The class given is ADME, organism-based. Conditions: other: continuous minipump, read-out: K(p,uu,brain). In short, it runs like this:
as §4

Data set [18] is described as follows: Percentage unbound in Crl:NMRI(Han) mouse brain at 1 uM after 5 hrs by equilibrium dialysis method. The class given is ADME, tissue-based. In short, it runs like this:
as §1

A short description of data set [19]: Unbound brain to plasma partition coefficient of the compound in wild type Crl:CF1 mouse expressing Abcb1a mutant at 3 mg/kg/day administered through continuous minipump treatment for 3 days. The class given is ADME, organism-based. The note with it: other: continuous minipump, read-out: K(p,uu,brain). In short, it runs like this:
as §4

A short description of data set [20]: Unbound brain to plasma partition coefficient of the compound in mdr1a-deficient mouse at 3 mg/kg/day administered through continuous minipump treatment for 3 days. The note with it: other: continuous minipump, read-out: K(p,uu,brain). The class given is ADME, organism-based. In short, it runs like this: as §4

The term fraction unbound denotes the share of the substance not bound to proteins or other matrix. What is called Kp is tissue or fluid exposure divided by exposure in the circulation.

With `Cc1nc2n(c(=O)c1CCN1CCC(c3noc4cc(F)ccc34)CC1)CC(O)CC2` (configuration not stated), the free fraction (fraction unbound) at 5 h, 1 µM in data set [1] was 0.54; in data set [2], 0.2.

With `O=C1CCc2ccc(OCCCCN3CCN(c4cccc(Cl)c4Cl)CC3)cc2N1` [ARIPIPRAZOLE], the fraction unbound at 5 h, 1 µM amounted to 0.002 in data set [1], 0.001 in [2], 0.001 in data set [15] and 0.001 in data set [18]. Also, the concentration at 72 h in data set [3] amounted to 18 ng/mL; in data set [4] it was 3 ng/g; in data set [6], 22 ng/mL; in data set [7] it was 14 ng/g; in data set [9], 51 ng/mL; in data set [10], 25 ng/g. In addition, the values for the concentration at 72 h in [12] and in [13] were 32 ng/mL and 41 ng/g, respectively. In addition, the partition ratio (Kp) at 72 h in data set [5] came out at 0.19; in [8], 0.64; in data set [11], 0.49; in data set [14] it was 1.3. The Kp uu at 72 h is 0.19 in data set [16], 0.64 in [17], 0.25 in data set [19] and 0.64 in data set [20].
